# According to ChEMBL document CHEMBL3045504, “Activity of 1,4-benzoquinones against formosan subterranean termites (Coptotermes formosanus)” (2008):
# Key:
# Type in all cases: functional
# [1] = system: Coptotermes formosanus; experiment: Termiticidal activity against Coptotermes formosanus placed on 1 % wt/wt compound treated filter paper assessed as termite mortality measured 3 days post compound exposure
# [2] = system: Coptotermes formosanus; experiment: Antifeedant activity against Coptotermes formosanus placed on 1 % wt/wt compound treated filter paper assessed as filter paper consumption measured 21 days post compound exposure (reference value: 54.4 +/- 20.7 mg)
# [3] = system: Coptotermes formosanus; experiment: Termiticidal activity against Coptotermes formosanus placed on 1 % wt/wt compound treated filter paper assessed as termite mortality measured 21 days post compound exposure
# [4] = system: Coptotermes formosanus; experiment: Termiticidal activity against Coptotermes formosanus placed on 1 % wt/wt compound treated filter paper assessed as termite mortality measured 11 days post compound exposure
# [5] = system: Coptotermes formosanus; experiment: Termiticidal activity against Coptotermes formosanus placed on 0.001 % wt/wt compound treated filter paper assessed as termite mortality measured 17 days post compound exposure
# How it was run: (§1)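 Treated filter paper disks moistened with 100 µL water; 20 C. formosanus workers (third instar or greater) plus 1 soldier per dish from field colonies kept on spruce, ca. 100% RH, 26.6 °C. Daily mortality scored for 3 weeks; cumulative percent mortality from four replicates, each a different colony; water-only controls; ANOVA, protected Fisher LSD (P < 0.05) after arcsine square-root transform.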
# [6] = system: Coptotermes formosanus; experiment: Termiticidal activity against Coptotermes formosanus placed on 0.001 % wt/wt compound treated filter paper assessed as termite mortality measured 6 days post compound exposure; how it was run: as §1
# [7] = system: Coptotermes formosanus; experiment: Termiticidal activity against Coptotermes formosanus placed on 0.05 % wt/wt compound treated filter paper assessed as termite mortality measured 11 days post compound exposure; how it was run: as §1
# [8] = system: Coptotermes formosanus; experiment: Antifeedant activity against Coptotermes formosanus placed on 0.1 % wt/wt compound treated filter paper assessed as filter paper consumption measured 21 days post compound exposure (reference value: 78.2 +/- 26.7 mg)
# [9] = system: Coptotermes formosanus; experiment: Termiticidal activity against Coptotermes formosanus placed on 0.1 % wt/wt compound treated filter paper assessed as termite mortality measured 21 days post compound exposure; how it was run: as §1
# [10] = system: Coptotermes formosanus; experiment: Termiticidal activity against Coptotermes formosanus placed on 0.1 % wt/wt compound treated filter paper assessed as termite mortality measured 17 days post compound exposure; how it was run: as §1
# [11] = system: Coptotermes formosanus; experiment: Antifeedant activity against Coptotermes formosanus placed on 0.001 % wt/wt compound treated filter paper assessed as filter paper consumption measured 21 days post compound exposure (reference value: 78.2 +/- 26.7 mg)
# [12] = system: Coptotermes formosanus; experiment: Termiticidal activity against Coptotermes formosanus placed on 0.001 % wt/wt compound treated filter paper assessed as termite mortality measured 9 days post compound exposure; how it was run: as §1
# [13] = system: Coptotermes formosanus; experiment: Termiticidal activity against Coptotermes formosanus placed on 0.5 % wt/wt compound treated filter paper assessed as termite mortality measured 13 days post compound exposure; how it was run: as §1
# [14] = system: Coptotermes formosanus; experiment: Antifeedant activity against Coptotermes formosanus placed on 0.05 % wt/wt compound treated filter paper assessed as filter paper consumption measured 21 days post compound exposure (reference value: 78.2 +/- 26.7 mg)
# [15] = system: Coptotermes formosanus; experiment: Termiticidal activity against Coptotermes formosanus placed on 0.5 % wt/wt compound treated filter paper assessed as termite mortality measured 9 days post compound exposure; how it was run: as §1
# [16] = system: Coptotermes formosanus; experiment: Termiticidal activity against Coptotermes formosanus placed on 0.05 % wt/wt compound treated filter paper assessed as termite mortality measured 6 days post compound exposure; how it was run: as §1
# [17] = system: Coptotermes formosanus; experiment: Termiticidal activity against Coptotermes formosanus placed on 0.01 % wt/wt compound treated filter paper assessed as termite mortality measured 21 days post compound exposure; how it was run: as §1
# [18] = system: Coptotermes formosanus; experiment: Termiticidal activity against Coptotermes formosanus placed on 0.1 % wt/wt compound treated filter paper assessed as termite mortality measured 13 days post compound exposure; how it was run: as §1
# [19] = system: Coptotermes formosanus; experiment: Termiticidal activity against Coptotermes formosanus placed on 0.05 % wt/wt compound treated filter paper assessed as termite mortality measured 21 days post compound exposure; how it was run: as §1
# [20] = system: Coptotermes formosanus; experiment: Termiticidal activity against Coptotermes formosanus placed on 0.001 % wt/wt compound treated filter paper assessed as termite mortality measured 11 days post compound exposure; how it was run: as §1
# [21] = system: Coptotermes formosanus; experiment: Termiticidal activity against Coptotermes formosanus placed on 0.001 % wt/wt compound treated filter paper assessed as termite mortality measured 13 days post compound exposure; how it was run: as §1
# [22] = system: Coptotermes formosanus; experiment: Termiticidal activity against Coptotermes formosanus placed on 0.5 % wt/wt compound treated filter paper assessed as termite mortality measured 11 days post compound exposure; how it was run: as §1
# [23] = system: Coptotermes formosanus; experiment: Antifeedant activity against Coptotermes formosanus placed on 1 % wt/wt compound treated filter paper assessed as filter paper consumption measured 21 days post compound exposure (reference value: 85 +/- 15.1 mg)
# [24] = system: Coptotermes formosanus; experiment: Antifeedant activity against Coptotermes formosanus placed on 0.01 % wt/wt compound treated filter paper assessed as filter paper consumption measured 21 days post compound exposure (reference value: 78.2 +/- 26.7 mg)
# [25] = system: Coptotermes formosanus; experiment: Termiticidal activity against Coptotermes formosanus placed on 0.1 % wt/wt compound treated filter paper assessed as termite mortality measured 9 days post compound exposure; how it was run: as §1
# [26] = system: Coptotermes formosanus; experiment: Termiticidal activity against Coptotermes formosanus placed on 0.05 % wt/wt compound treated filter paper assessed as termite mortality measured 9 days post compound exposure; how it was run: as §1
# [27] = system: Coptotermes formosanus; experiment: Antifeedant activity against Coptotermes formosanus placed on 0.5 % wt/wt compound treated filter paper assessed as filter paper consumption measured 21 days post compound exposure (reference value: 78.2 +/- 26.7 mg)
# [28] = system: Coptotermes formosanus; experiment: Termiticidal activity against Coptotermes formosanus placed on 0.05 % wt/wt compound treated filter paper assessed as termite mortality measured 13 days post compound exposure; how it was run: as §1
# [29] = system: Coptotermes formosanus; experiment: Termiticidal activity against Coptotermes formosanus placed on 0.1 % wt/wt compound treated filter paper assessed as termite mortality measured 6 days post compound exposure; how it was run: as §1
# [30] = system: Coptotermes formosanus; experiment: Termiticidal activity against Coptotermes formosanus placed on 0.05 % wt/wt compound treated filter paper assessed as termite mortality measured 17 days post compound exposure; how it was run: as §1
# [31] = system: Coptotermes formosanus; experiment: Termiticidal activity against Coptotermes formosanus placed on 0.1 % wt/wt compound treated filter paper assessed as termite mortality measured 11 days post compound exposure; how it was run: as §1
# [32] = system: Coptotermes formosanus; experiment: Termiticidal activity against Coptotermes formosanus placed on 0.01 % wt/wt compound treated filter paper assessed as termite mortality measured 9 days post compound exposure; how it was run: as §1
# [33] = system: Coptotermes formosanus; experiment: Termiticidal activity against Coptotermes formosanus placed on 0.5 % wt/wt compound treated filter paper assessed as termite mortality measured 17 days post compound exposure; how it was run: as §1
# [34] = system: Coptotermes formosanus; experiment: Termiticidal activity against Coptotermes formosanus placed on 0.01 % wt/wt compound treated filter paper assessed as termite mortality measured 13 days post compound exposure; how it was run: as §1
# [35] = system: Coptotermes formosanus; experiment: Termiticidal activity against Coptotermes formosanus placed on 0.001 % wt/wt compound treated filter paper assessed as termite mortality measured 21 days post compound exposure; how it was run: as §1
# [36] = system: Coptotermes formosanus; experiment: Termiticidal activity against Coptotermes formosanus placed on 0.5 % wt/wt compound treated filter paper assessed as termite mortality measured 21 days post compound exposure; how it was run: as §1
# [37] = system: Coptotermes formosanus; experiment: Termiticidal activity against Coptotermes formosanus placed on 0.01 % wt/wt compound treated filter paper assessed as termite mortality measured 6 days post compound exposure; how it was run: as §1
# [38] = system: Coptotermes formosanus; experiment: Termiticidal activity against Coptotermes formosanus placed on 0.01 % wt/wt compound treated filter paper assessed as termite mortality measured 11 days post compound exposure; how it was run: as §1
# [39] = system: Coptotermes formosanus; experiment: Termiticidal activity against Coptotermes formosanus placed on 0.5 % wt/wt compound treated filter paper assessed as termite mortality measured 6 days post compound exposure; how it was run: as §1
# [40] = system: Coptotermes formosanus; experiment: Termiticidal activity against Coptotermes formosanus placed on 0.01 % wt/wt compound treated filter paper assessed as termite mortality measured 17 days post compound exposure; how it was run: as §1
# [41] = system: Coptotermes formosanus; experiment: Antifeedant activity against Coptotermes formosanus placed on 0.05 % wt/wt compound treated filter paper assessed as filter paper consumption measured 21 days post compound exposure (reference value: 44.6 +/- 0.0 mg)
# [42] = system: Coptotermes formosanus; experiment: Antifeedant activity against Coptotermes formosanus placed on 0.1 % wt/wt compound treated filter paper assessed as filter paper consumption measured 21 days post compound exposure (reference value: 44.6 +/- 0.0 mg)
# [43] = system: Coptotermes formosanus; experiment: Antifeedant activity against Coptotermes formosanus placed on 0.01 % wt/wt compound treated filter paper assessed as filter paper consumption measured 21 days post compound exposure (reference value: 44.6 +/- 0.0 mg)
# [44] = system: Coptotermes formosanus; experiment: Antifeedant activity against Coptotermes formosanus placed on 0.001 % wt/wt compound treated filter paper assessed as filter paper consumption measured 21 days post compound exposure (reference value: 44.6 +/- 0.0 mg)
# [45] = system: Coptotermes formosanus; experiment: Antifeedant activity against Coptotermes formosanus placed on 0.5 % wt/wt compound treated filter paper assessed as filter paper consumption measured 21 days post compound exposure (reference value: 44.6 +/- 0.0 mg)
# [46] = system: Coptotermes formosanus; experiment: Antifeedant activity against Coptotermes formosanus placed on 1 % wt/wt compound treated filter paper assessed as filter paper consumption measured 21 days post compound exposure (reference value: 15.9 +/- 10.4 mg)
SMILES,mortality [1] [%],mortality [3] [%],mortality [4] [%],mortality [5] [%],mortality [6] [%],mortality [7] [%],mortality [9] [%],mortality [10] [%],mortality [12] [%],mortality [13] [%],mortality [15] [%],mortality [16] [%],mortality [17] [%],mortality [18] [%],mortality [19] [%],mortality [20] [%],mortality [21] [%],mortality [22] [%],mortality [25] [%],mortality [26] [%],further results
CC1=CC(=O)C(C)=C(C)C1=O,0,36.7,18.3,–,–,–,–,–,–,–,–,–,–,–,–,–,–,–,–,–,Activity [2]: 55.4 mg
COC1=C(OC)C(=O)C(CC=C(C)C)=C(C)C1=O [Coenzyme Q1],70,100,100,3.3,3.3,0,8.3,8.3,3.3,5,3.3,0,5,0,5,3.3,3.3,3.3,0,0,Activity [8]: 101.6 mg; Activity [11]: 98.5 mg; Activity [14]: 98.1 mg; Activity [23]: 16.9 mg; Activity [24]: 77.3 mg; Activity [27]: 95.8 mg; mortality [28]: 0%; mortality [29]: 0%; mortality [30]: 5%; mortality [31]: 0%; mortality [32]: 5%; mortality [33]: 8.3%; mortality [34]: 5%; mortality [35]: 3.3%; mortality [36]: 10%; mortality [37]: 5%; mortality [38]: 5%; mortality [39]: 3.3%; mortality [40]: 5%
CCCCCC1=CC(=O)C=C(OC)C1=O [Primin],87.5,100,100,1.7,0,3.3,50,40,0,96.7,80,3.3,21.7,36.7,25,0,0,91.7,21.7,3.3,Activity [41]: 42.2 mg; Activity [42]: 26.8 mg; Activity [43]: 48.4 mg; mortality [28]: 5%; mortality [29]: 21.7%; mortality [30]: 8.3%; mortality [31]: 28.3%; Activity [44]: 48.8 mg; Activity [45]: 4.9 mg; mortality [32]: 0%; mortality [33]: 100%; mortality [34]: 5%; mortality [35]: 8.3%; mortality [36]: 100%; mortality [37]: 0%; mortality [38]: 0%; mortality [39]: 56.7%; mortality [40]: 10%; Activity [46]: 0.1 mg
